Compound activity from PubChem.
Pf gametocyte: kills late stage P. falciparum gametocytes; P. falciparum stage V gametocytes, ATP luminescence, 24 h; AID 743093; inhibition, % at 10.9 µM; 150,000 compounds, 0.065% hits;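 active = inhibition above the mean plus 3 SD of compounds within the control limits, set per campaign, cut at about 38% in these data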
STAT3 act: increases IL-6 driven STAT3 reporter signal; activation (% of control), % at 5.6 µM; 190,000 compounds, 0.91% hits; U3A cells, IL-6 STAT3-luciferase reporter, luminescence; 100% = signal with IL-6 EC80 alone; AID 871;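 active = activation above the screen-wide mean of compound activation plus 3 SD, cut at about 130% in these data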
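Material: human STAT1-deficient U3A cells with stable STAT3-luciferase reporter / Probe or stimulus: IL-6 stimulus at 33 ng/mL final / Schedule: 1 h compound pre-exposure, 6 h IL-6 stimulation, 37 °C / Technique: luminescence / Read-out basis: percent of IL-6-only median luminescence / Control set: IL-6-only high control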
STAT1 inh: STAT1 signaling inhibition; NIH 3T3 STAT1-luciferase reporter, IFN-gamma, luminescence; inhibition, % at 5.5 µM; 200,000 compounds, 0.35% hits;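 active = inhibition above a set limit, the mean inhibition across all tested compounds plus 3 SD, cut at about 34% in these data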
STAT1 act: increases IFN-gamma driven STAT1 reporter signal; activation (% of control), % at 5.5 µM; 200,000 compounds, 2.6% hits; NIH 3T3 STAT1-luciferase reporter, luminescence; 100% = IFN-gamma alone, no compound;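 active = activation above the screen-wide mean activation plus 3 SD, cut at about 130% in these data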
NF-kB expr up: raises NF-kB expression in human neuronal cells. NF-kB reporter expression; stronger effect = higher value. fold change at 12.5 µM. 190,000 compounds, 1.6% hits. AID 1239; in the data active = fold change above about 3.3
APP 5'UTR act: APP 5'UTR luciferase reporter activation. SH-SY5Y APP 5'UTR luciferase reporter, luminescence; zero percent = DMSO vehicle wells. activation, % at 2 µM. 190,000 compounds, 1% hits. AID 1276;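 active = activation above a set limit, based on mean plus 3 SD of controls, cut at about 140% in these data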
Hits are given with their value; i = inactive; nt = not tested or not shown. Only some compounds are listed: those with a hit (about 3.9% of all), similar ones and a draw of the others.

SMILES	Pf gametocyte	STAT3 act	STAT1 inh	STAT1 act	NF-kB expr up	APP 5'UTR act
CCCCCC(=O)Nc1nc2ccccc2[nH]1	i	i	i	129.4	i	i
CC(=O)Nc1cccc(-c2nnc(-c3ccccc3)o2)c1	i	i	i	129.6	i	i
Cc1c(/C(O)=C2/C(=O)C(=O)N(Cc3cccnc3)C2c2ccccn2)cnn1-c1ccccc1 (stereo not given)	i	i	55	i	i	i
c1ccc(CNc2ncnc3c2oc2ccccc23)nc1	i	i	i	132	i	i
CC(C)Oc1cc(O)c2c(=O)c(-c3ccc(O)cc3)coc2c1	nt	i	i	i	9.03	164.2
O=C(CSc1nnc(-c2csc3c2CCCC3)o1)Nc1ccccc1	nt	i	i	138.0	3.4	202.7
CC1=CC(C)=Nc2ccccc2N1	nt	i	i	129	i	i
COc1ccc(-c2cc(-c3ccccc3)n[nH]2)c(O)c1	nt	i	i	i	7.9	190
Cc1cccc(CC(C)NC(=O)c2oc3c(F)cccc3c2C)n1 (stereo not given)	i	nt	nt	nt	nt	nt
COCCn1c(C)cc(C2=NNC(=Nc3ccccc3F)SC2)c1C	i	i	73	i	i	i
O=C(O)c1ccccc1CSc1nc2ccccc2o1	nt	i	i	140.5	i	i
COCCN1C(=O)C(=O)/C(=C(/O)c2ccc(C)cc2)C1c1ccccn1 (stereo not given)	i	i	i	i	i	i
OCCC1CN(Cc2ccccc2OC2CCCC2)CCN1Cc1ccsc1 (stereo not given)	i	i	i	i	i	i
Cc1ccc(NC(=O)Nc2ccc3c(c2)N(C)C(=O)CS3)nc1	i	i	i	128.6	i	i
OCC1(CCc2ccccc2)CCCN(CCCc2ccccc2)C1 (stereo not given)	i	nt	nt	nt	nt	nt
COc1cccc(-c2nnc(-c3ccc(C)o3)o2)c1	i	i	i	i	4.24	164.0
Cc1ccc(-c2nc3ccccc3s2)cc1NC(=O)c1cc(-n2cnnc2)ccc1Cl	nt	i	i	i	i	i
O=C(Nc1ccc(-c2nnc(-c3ccccc3)o2)cc1)C(F)(F)F	nt	i	i	i	i	i
COCCNC(=O)c1cc(-c2ccccc2)n(Cc2cc(C)no2)n1	i	nt	nt	nt	nt	nt
Clc1ccccc1N=C1NN=C(c2cccs2)CS1	i	i	i	143	4.3	183
CC(=O)Nc1ccc(Nc2nc(C)nc3c2oc2ccccc23)cc1	i	i	i	i	i	i
Cc1ccc(NC(=O)c2ccc3ccccc3n2)nc1	nt	153	i	147	6.2	155
CC(C)n1cc(/C=C2\NC(=O)N(c3cccc(Cl)c3)C2=O)c2ccccc21	i	i	i	i	i	i
NC1=NN=C(c2ccc3c(c2)OCCO3)CS1	nt	i	49	i	i	i
CN(C)CC#Cc1cncc(C(=O)NNC(=O)Nc2ccc(Cl)cc2)c1	i	nt	nt	nt	nt	nt
SMILES	Pf gametocyte	STAT3 act	STAT1 inh	STAT1 act	NF-kB expr up	APP 5'UTR act
O=C1C2CC=CCC2C(=O)N1Cc1nnc(-c2ccccc2Br)o1 (stereo not given)	i	nt	nt	nt	nt	nt
COc1cccc(C(=O)N/N=c2\sc3ccccc3n2C)c1	i	i	i	i	i	i
CCOC(=O)c1ccc(CC2S/C(=C(\C#N)C(C)=O)NC2=O)cc1 (stereo not given)	nt	i	i	i	3.5	i
CC(=O)Nc1ccc(Oc2ccc(-c3noc(C)n3)cc2)cc1	nt	i	i	i	i	i
COC(=O)[C@@H]1CCCN1C(=O)CCc1nnc(CCC2CCCCC2)o1	nt	i	i	139	i	i
C[C@H]1COC(=O)[C@@H](Cc2ccc(F)cc2)C/C=C\C[C@@H](CC(=O)N[C@@H](CO)Cc2ccccc2)C(=O)N1	i	nt	nt	nt	nt	nt
CC(=O)c1cc(N2CCOCC2)ccc1[N+](=O)[O-]	i	i	i	i	5.6	i
O=c1c2ccccc2cnn1CCOc1ccccc1	i	i	43.6	i	i	i
Cc1ccc(CNC(=O)c2ccc(Cn3cc(-c4ccc(C)cc4)nc3-c3ccncc3)cc2)cc1	i	nt	nt	nt	nt	nt
CN(C)S(=O)(=O)N1CCN(c2ccc([N+](=O)[O-])c(N3CCOCC3)c2)CC1	i	136	i	i	i	i
N=C1C(c2ccccc2)=C(O)CN1CCO	i	i	i	i	i	i
O=C(NCc1ccc(F)cc1)c1nc(-c2cccs2)no1	i	i	i	i	i	i
Clc1ccc(-c2cn3cccnc3n2)cc1	i	i	i	133.1	i	i
Cc1cccc(NC(=S)NC(C)C(c2ccccc2)N2CCN(C)CC2)c1C (stereo not given)	i	i	i	i	nt	i
CNc1nc(-c2ccc(Cl)cc2)cs1	nt	i	i	131.5	i	i
CSc1nc(O)c(C(c2ccc(OC(C)C)cc2)c2c(O)nc(SC)[nH]c2=O)c(=O)[nH]1	i	nt	nt	nt	nt	nt
Fc1ccc(OCc2nc(-c3cccs3)no2)cc1	i	i	i	140.3	i	i
Cc1ccc(C(=O)Nc2sc3c(c2C#N)CCCCC3)cc1C	i	i	i	134	i	i
Cc1ccc(-n2cc(C(=O)c3ccc(F)cc3)nn2)cc1Cl	i	i	i	139	i	i
O=C(CNS(=O)(=O)c1c(Cl)cccc1Cl)N1CCCCCC1	i	nt	nt	nt	nt	nt
COc1cc(C(=O)NC(CCSC)C(=O)OCC(=O)C(C)(C)C)cc(OC)c1OC (stereo not given)	i	i	i	i	i	i
Cc1ccc(SCC(=O)Nc2ccc(N3CCN(C)CC3)c(F)c2)cc1	i	i	i	133	i	i
COc1ccc(C(=O)N=c2sc3ccccc3n2C)cc1	i	134	i	141	8.1	163
N#C/C(=C\c1ccc(N2CCOCC2)o1)C(=O)NCCc1ccccc1	nt	i	i	i	i	i
COc1ccc(C(=O)/C=C/c2cn(CN3CCN(C)CC3)c3ccccc23)cc1	nt	i	i	i	6.45	i
SMILES	Pf gametocyte	STAT3 act	STAT1 inh	STAT1 act	NF-kB expr up	APP 5'UTR act
COc1ccc(CNC(=O)C2(CC3CC(c4ccccc4)=NO3)CCNCC2)cc1 (stereo not given)	i	nt	nt	nt	nt	nt
CC(C)NC(=O)CC1C(=O)N(Cc2ccccc2)C(C)c2nc3ccccc3n21 (stereo not given)	i	i	i	i	i	i
Cc1cccc(/C=N\NC(=O)c2ccccc2-n2cccc2)c1	i	i	i	i	i	i
CCN1CCc2c(C#N)c(N3CCOCC3)nc(NCc3ccccc3)c2C1	i	i	i	i	i	i
CCOC(=O)c1ccc(N=Nc2c(C)c(C#N)c(O)[nH]c2=O)cc1	i	i	i	i	3.56	135.3
CCOC(=O)C1CCN(c2nc(N)c3c(N)nc(SCC(=O)O)cc3c2C#N)CC1	i	nt	nt	nt	nt	nt
N/C(=N\N=C\c1ccc2c(c1)OCO2)c1nonc1N	nt	i	i	131.9	7.59	221.0
Cc1cc(C(=O)Nc2nc(C)c(C(=O)N(C)C)s2)ccc1[N+](=O)[O-]	i	i	i	150.2	i	i
CN(C)c1nc(C(=O)O)nc(N2CCOCC2)n1	i	nt	nt	nt	nt	nt
COc1cccc(C(=O)O/N=C(\N)c2ccncc2)c1OC	i	i	i	i	i	i
CCSc1nn2c(=O)c3ccccc3nc2s1	nt	i	i	131	i	i
Cc1ccc(-n2c(C)cc(C(=O)COC(=O)c3c(C)noc3C)c2C)cc1	i	i	i	129.3	3.47	i
Cc1nn(-c2ccccc2)c(N)c1N=O	i	nt	nt	nt	nt	nt
CCOC(=O)c1oc2ccc(/C=N/O)c(Cl)c2c1C	nt	i	i	132.2	i	i
